Test results: ChEMBL document CHEMBL4321879, “Novel Class of Colony-Stimulating Factor 1 Receptor Kinase Inhibitors Based on an o-Aminopyridyl Alkynyl Scaffold as Potential Treatment for Inflammatory Disorders” (J Med Chem, 2020)

Key:
[1] = target: Fibroblast growth factor receptor 2 (Homo sapiens, UniProt P21802); assay: Inhibition of recombinant human N-terminal His6-tagged FGFR2 (456 to 770 residues) expressed in baculovirus infected Sf21 insect cells at 100 nM using poly (Glu, Tyr)4:1 as substrate measured after 1 hr by ELISA relative to control
In short: (§1)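 Recombinant kinase was incubated with compound in reaction buffer containing 5 μM ATP, in wells precoated with poly(Glu,Tyr) 4:1, for 1 h at 37 °C. Phosphorylation was detected by ELISA.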

[2] = Cmax in Sprague-Dawley rat at 5 mg/kg, po administered via gavage by LC-MS/MS analysis; type: ADME, organism-based; parameters: dose 5 mg/kg, route oral; conditions: in vivo
In short: (§2)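 Male SD rats (200 ± 20 g) were fasted 12 h with free access to water, n = 3 per group. One group received 2 mg/kg iv in DMSO/EtOH/PEG300/saline (5/5/40/50). The other received 5 mg/kg by oral gavage in DMSO/HPMC (5/95). Femoral-vein plasma was taken at 15–1440 min, methanol-precipitated with internal standard, and measured by LC–MS/MS. Noncompartmental analysis; AUC by trapezoidal method.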

[3] = target: Proto-oncogene tyrosine-protein kinase receptor Ret (Homo sapiens) (UniProt P07949); assay: Inhibition of recombinant human N-terminal GST-tagged RET (658 to end residues) expressed in baculovirus infected Sf21 insect cells at 1000 nM using poly (Glu, Tyr)4:1 as substrate measured after 1 hr by ELISA relative to control; in short: as §1
[4] = target: Vascular endothelial growth factor receptor 2 (Homo sapiens) (UniProt P35968); assay: Inhibition of recombinant human VEGFR2 (D1-7) expressed in Spodoptera frugiperda insect cells at 10 nM using poly (Glu, Tyr)4:1 as substrate measured after 1 hr by ELISA relative to control
Vascular endothelial growth factor receptor 2 (Homo sapiens), sequence (P35968 whole entry): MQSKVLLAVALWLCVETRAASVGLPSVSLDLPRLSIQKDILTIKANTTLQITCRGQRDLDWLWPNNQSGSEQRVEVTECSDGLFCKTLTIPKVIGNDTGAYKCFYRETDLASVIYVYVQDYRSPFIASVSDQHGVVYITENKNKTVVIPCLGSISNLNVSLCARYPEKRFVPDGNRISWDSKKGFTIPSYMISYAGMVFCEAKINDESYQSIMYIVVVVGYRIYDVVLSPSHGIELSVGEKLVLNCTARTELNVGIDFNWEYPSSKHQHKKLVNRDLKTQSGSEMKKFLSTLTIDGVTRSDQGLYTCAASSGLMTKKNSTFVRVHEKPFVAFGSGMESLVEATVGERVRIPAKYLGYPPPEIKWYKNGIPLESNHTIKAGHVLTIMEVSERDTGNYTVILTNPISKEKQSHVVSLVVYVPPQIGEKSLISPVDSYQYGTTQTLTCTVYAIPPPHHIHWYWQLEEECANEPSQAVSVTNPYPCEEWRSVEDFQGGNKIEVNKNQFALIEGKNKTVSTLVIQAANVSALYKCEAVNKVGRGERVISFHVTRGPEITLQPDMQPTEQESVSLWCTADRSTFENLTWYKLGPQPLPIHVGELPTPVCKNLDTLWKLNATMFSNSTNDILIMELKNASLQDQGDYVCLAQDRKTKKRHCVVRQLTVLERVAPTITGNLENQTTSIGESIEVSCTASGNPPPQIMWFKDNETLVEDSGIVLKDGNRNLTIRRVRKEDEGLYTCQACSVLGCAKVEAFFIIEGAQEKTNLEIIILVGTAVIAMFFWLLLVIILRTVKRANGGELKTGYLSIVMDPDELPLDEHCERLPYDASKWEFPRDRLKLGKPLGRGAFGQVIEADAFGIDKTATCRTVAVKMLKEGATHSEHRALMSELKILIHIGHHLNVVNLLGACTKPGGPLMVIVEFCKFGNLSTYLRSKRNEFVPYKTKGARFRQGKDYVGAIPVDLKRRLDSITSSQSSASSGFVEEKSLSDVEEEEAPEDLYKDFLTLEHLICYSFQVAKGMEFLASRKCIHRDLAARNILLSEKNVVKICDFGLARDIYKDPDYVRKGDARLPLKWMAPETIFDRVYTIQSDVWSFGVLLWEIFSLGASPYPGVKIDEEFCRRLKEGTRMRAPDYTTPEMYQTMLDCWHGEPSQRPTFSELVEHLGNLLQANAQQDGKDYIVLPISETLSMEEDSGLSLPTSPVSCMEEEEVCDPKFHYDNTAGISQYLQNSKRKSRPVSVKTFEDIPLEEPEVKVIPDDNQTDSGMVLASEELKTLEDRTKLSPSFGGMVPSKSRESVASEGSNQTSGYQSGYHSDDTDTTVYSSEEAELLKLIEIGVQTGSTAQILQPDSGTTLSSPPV
In short: (§3)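 ELISA kinase assay: recombinant kinase added to wells precoated with poly(Glu,Tyr)4:1 and incubated with compound in reaction buffer containing 5 μM ATP, 37 °C for 1 h; wells then washed before antibody detection.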

[5] = target: Proto-oncogene tyrosine-protein kinase Src (Homo sapiens) (UniProt P12931); assay: Inhibition of recombinant human full-length N-terminal His6-tagged Src expressed in Sf21 insect cells at 1000 nM using poly (Glu, Tyr)4:1 as substrate measured after 1 hr by ELISA relative to control; in short: as §3
Proto-oncogene tyrosine-protein kinase Src (Homo sapiens), sequence (P12931 2-536 limits assumed): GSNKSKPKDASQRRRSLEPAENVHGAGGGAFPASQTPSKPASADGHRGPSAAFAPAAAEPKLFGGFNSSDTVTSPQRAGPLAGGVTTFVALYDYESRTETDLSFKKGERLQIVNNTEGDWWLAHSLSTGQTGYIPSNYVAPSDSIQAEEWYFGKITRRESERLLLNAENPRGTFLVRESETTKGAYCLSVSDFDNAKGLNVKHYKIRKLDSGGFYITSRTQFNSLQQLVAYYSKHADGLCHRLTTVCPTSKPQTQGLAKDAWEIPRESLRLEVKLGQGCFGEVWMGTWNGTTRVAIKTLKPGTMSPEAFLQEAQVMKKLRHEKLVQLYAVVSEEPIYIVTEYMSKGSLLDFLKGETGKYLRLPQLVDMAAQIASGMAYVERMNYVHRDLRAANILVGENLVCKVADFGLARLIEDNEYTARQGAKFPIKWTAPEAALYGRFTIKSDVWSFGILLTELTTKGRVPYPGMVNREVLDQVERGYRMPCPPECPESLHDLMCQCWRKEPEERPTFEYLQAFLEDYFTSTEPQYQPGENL

[6] = target: Fibroblast growth factor receptor 1 (Homo sapiens, UniProt P11362); assay: Inhibition of recombinant human N-terminal GST-tagged FGFR1 (456 to 765 residues) expressed in baculovirus infected Sf21 insect cells at 100 nM using poly (Glu, Tyr)4:1 as substrate measured after 1 hr by ELISA relative to control; in short: as §1
c-KIT = c-KIT (Homo sapiens, UniProt P10721); assay: Inhibition of recombinant human N-terminal GST-tagged c-KIT (544 to end residues) expressed in baculovirus infected Sf21 insect cells at 1000 nM using poly (Glu, Tyr)4:1 as substrate measured after 1 hr by ELISA relative to control; conditions: probe poly (Glu, Tyr)4:1; in short: as §1
[7] = target: Epidermal growth factor receptor (Homo sapiens) (UniProt P00533); assay: Inhibition of recombinant human N-terminal GST-tagged EGFR (696 to end residues) expressed in baculovirus infected Sf21 insect cells at 1000 nM using poly (Glu, Tyr)4:1 as substrate measured after 1 hr by ELISA relative to control; in short: as §1
Epidermal growth factor receptor (Homo sapiens), sequence (P00533 whole entry): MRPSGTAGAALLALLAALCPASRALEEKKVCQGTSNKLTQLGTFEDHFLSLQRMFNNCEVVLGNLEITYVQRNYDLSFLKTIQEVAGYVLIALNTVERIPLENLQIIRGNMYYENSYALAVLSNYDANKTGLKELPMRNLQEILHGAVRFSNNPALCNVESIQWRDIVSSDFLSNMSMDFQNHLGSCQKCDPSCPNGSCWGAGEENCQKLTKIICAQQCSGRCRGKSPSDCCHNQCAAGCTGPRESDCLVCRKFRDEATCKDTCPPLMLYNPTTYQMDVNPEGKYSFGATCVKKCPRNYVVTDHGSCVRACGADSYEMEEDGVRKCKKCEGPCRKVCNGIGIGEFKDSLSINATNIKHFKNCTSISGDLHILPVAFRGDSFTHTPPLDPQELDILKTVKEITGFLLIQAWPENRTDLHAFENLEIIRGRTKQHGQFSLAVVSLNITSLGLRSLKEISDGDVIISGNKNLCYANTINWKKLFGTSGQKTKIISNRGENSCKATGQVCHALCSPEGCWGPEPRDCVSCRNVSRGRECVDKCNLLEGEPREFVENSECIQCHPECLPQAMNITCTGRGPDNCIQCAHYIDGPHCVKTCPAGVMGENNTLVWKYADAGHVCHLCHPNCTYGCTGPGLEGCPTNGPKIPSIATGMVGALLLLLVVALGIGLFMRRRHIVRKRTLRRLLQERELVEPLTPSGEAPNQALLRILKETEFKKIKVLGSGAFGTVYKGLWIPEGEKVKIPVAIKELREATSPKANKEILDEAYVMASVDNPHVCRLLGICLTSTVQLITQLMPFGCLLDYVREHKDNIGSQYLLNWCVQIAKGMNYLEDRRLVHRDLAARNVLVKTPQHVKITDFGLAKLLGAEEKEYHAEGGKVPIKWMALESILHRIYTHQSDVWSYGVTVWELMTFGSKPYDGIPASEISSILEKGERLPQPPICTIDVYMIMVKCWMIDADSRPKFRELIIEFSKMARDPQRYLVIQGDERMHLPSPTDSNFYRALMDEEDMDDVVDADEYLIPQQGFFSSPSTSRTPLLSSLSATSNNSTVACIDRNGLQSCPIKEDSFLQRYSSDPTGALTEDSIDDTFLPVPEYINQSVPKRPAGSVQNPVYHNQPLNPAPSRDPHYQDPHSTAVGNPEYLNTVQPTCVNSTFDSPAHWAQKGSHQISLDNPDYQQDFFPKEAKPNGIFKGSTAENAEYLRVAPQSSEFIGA

[8] = Elimination half life in Sprague-Dawley rat at 2 mg/kg, iv administered […] by LC-MS/MS analysis; type: ADME, organism-based; conditions: in vivo, read-out: beta t1/2 (converted); in short: as §2
[9] = MRT (infinity) in Sprague-Dawley rat at 5 mg/kg, po administered via gavage by LC-MS/MS analysis; type: ADME, organism-based; conditions: in vivo
In short: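 Male SD rats (200 ± 20 g), fasted 12 h, n = 3; oral gavage 5 mg/kg in DMSO/HPMC (5/95). Femoral vein blood at 15–1440 min; plasma precipitated with methanol plus internal standard, LC–MS/MS; noncompartmental analysis, Tmax observed directly, MRT = AUMC/AUC.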

[10] = target: Insulin receptor (Homo sapiens) (UniProt P06213); assay: Inhibition of recombinant human N-terminal His6-tagged IR (1005 to 1310 residues) expressed in baculovirus infected Sf21 insect cells at 1000 nM using poly (Glu, Tyr)4:1 as substrate measured after 1 hr by ELISA relative to control; in short: as §3
Insulin receptor (Homo sapiens), sequence (P06213 28-758 limits assumed): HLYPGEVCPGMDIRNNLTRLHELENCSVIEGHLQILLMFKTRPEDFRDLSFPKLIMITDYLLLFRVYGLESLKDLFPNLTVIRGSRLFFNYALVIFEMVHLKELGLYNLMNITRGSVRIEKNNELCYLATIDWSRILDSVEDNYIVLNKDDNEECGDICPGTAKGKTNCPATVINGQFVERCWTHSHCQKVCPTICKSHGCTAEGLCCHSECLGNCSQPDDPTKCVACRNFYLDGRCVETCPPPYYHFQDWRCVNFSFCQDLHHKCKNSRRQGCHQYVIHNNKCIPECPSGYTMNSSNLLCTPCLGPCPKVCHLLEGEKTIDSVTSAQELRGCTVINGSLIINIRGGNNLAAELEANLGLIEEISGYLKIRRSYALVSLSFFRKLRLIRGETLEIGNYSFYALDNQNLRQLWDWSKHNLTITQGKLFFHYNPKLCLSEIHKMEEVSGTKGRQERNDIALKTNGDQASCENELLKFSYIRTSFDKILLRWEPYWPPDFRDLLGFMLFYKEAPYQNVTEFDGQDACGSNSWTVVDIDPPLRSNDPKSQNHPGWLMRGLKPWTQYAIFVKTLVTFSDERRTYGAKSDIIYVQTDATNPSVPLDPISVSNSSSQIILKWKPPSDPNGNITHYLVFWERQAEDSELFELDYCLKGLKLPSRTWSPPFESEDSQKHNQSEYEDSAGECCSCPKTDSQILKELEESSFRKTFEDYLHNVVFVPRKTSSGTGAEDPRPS
Insulin receptor (Homo sapiens), sequence (P06213 763-1382 limits assumed): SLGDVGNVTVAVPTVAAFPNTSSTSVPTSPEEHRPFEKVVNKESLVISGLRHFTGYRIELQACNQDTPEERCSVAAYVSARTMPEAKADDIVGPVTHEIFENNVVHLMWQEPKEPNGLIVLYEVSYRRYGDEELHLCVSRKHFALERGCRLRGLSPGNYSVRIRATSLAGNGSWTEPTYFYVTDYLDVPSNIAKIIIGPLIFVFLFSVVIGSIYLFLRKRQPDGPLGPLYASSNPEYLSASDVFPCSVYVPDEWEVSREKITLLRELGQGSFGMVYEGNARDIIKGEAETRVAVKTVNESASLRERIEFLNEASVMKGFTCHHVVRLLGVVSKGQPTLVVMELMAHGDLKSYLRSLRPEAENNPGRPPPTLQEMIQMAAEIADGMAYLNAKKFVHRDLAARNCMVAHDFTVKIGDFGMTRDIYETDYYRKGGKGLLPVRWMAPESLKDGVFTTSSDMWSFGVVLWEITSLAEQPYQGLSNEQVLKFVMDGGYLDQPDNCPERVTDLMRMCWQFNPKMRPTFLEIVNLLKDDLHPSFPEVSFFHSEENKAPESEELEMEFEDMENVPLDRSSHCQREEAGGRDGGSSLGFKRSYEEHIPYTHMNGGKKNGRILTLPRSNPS

[11] = target: Tyrosine-protein kinase BTK (Homo sapiens) (UniProt Q06187); assay: Inhibition of recombinant human full-length N-terminal His6-tagged BTK expressed in baculovirus infected Sf21 insect cells at 100 nM using poly (Glu, Tyr)4:1 as substrate measured after 1 hr by ELISA relative to control; in short: as §3
[12] = target: Vascular endothelial growth factor receptor 2 (Homo sapiens) (UniProt P35968); assay: Inhibition of recombinant human VEGFR2 (D1-7) expressed in Spodoptera frugiperda insect cells at 1000 nM using poly (Glu, Tyr)4:1 as substrate measured after 1 hr by ELISA relative to control; in short: as §3
[13] = target: Tyrosine-protein kinase ABL1 (Homo sapiens) (UniProt P00519); assay: Inhibition of recombinant human N-terminal His6-tagged Abl (27 to end residues) expressed in baculovirus infected Sf21 insect cells at 1000 nM using poly (Glu, Tyr)4:1 as substrate measured after 1 hr by ELISA relative to control; in short: as §1
[14] = target: Vascular endothelial growth factor receptor 3 (Homo sapiens) (UniProt P35916); assay: Inhibition of recombinant VEGFR3 (unknown origin) at 100 nM using poly (Glu, Tyr)4:1 as substrate measured after 1 hr by ELISA relative to control; in short: as §1
[15] = target: Platelet-derived growth factor receptor beta (Homo sapiens) (UniProt P09619); assay: Inhibition of recombinant human N-terminal His6-tagged PDGFRbeta (557 to end residues) expressed in baculovirus infected Sf21 insect cells at 1000 nM using poly (Glu, Tyr)4:1 as substrate measured after 1 hr by ELISA relative to control; in short: as §3
[16] = target: Activated CDC42 kinase 1 (Homo sapiens) (UniProt Q07912); assay: Inhibition of recombinant human N-terminal GST-tagged ACK1 (1 to 389 residues) expressed in baculovirus infected Sf21 insect cells at 1000 nM using poly (Glu, Tyr)4:1 as substrate measured after 1 hr by ELISA relative to control; in short: as §1
[17] = Elimination half life in Sprague-Dawley rat at 5 mg/kg, po administered via gavage by LC-MS/MS analysis; type: ADME, organism-based; conditions: in vivo, read-out: beta t1/2 (converted); in short: as §2
[18] = target: Proto-oncogene tyrosine-protein kinase Src (Homo sapiens) (UniProt P12931); assay: Inhibition of recombinant human full-length N-terminal His6-tagged Src expressed in Sf21 insect cells at 100 nM using poly (Glu, Tyr)4:1 as substrate measured after 1 hr by ELISA relative to control; in short: as §3
[19] = target: Fibroblast growth factor receptor 3 (Homo sapiens, UniProt P22607); assay: Inhibition of recombinant human N-terminal His6-tagged FGFR3 (447 to 761 residues) expressed in baculovirus infected Sf21 insect cells using poly (Glu, Tyr)4:1 as substrate measured after 1 hr by ELISA; in short: as §1

Structure (SMILES): Cc1ccc(C(=O)Nc2ccc(Cl)cc2)cc1C#Cc1cc(-c2cnn(C)c2)cnc1N
- inhibition [1]: 16.2%
- Cmax [2]: 166 ng/mL
- inhibition [3]: 96.6%
- inhibition [4]: 23.2%
- inhibition [5]: 72.8%
- inhibition [6]: 0%
- inhibition at 1 h, 1 µM (c-KIT): 98.2%
- inhibition [7]: 0%
- half-life [8]: 3.33 h
- MRT inf [9]: 5.42 h
- inhibition [10]: 0%
- inhibition [11]: 0%
- inhibition [12]: 95.5%
- inhibition [13]: 98.3%
- inhibition [14]: 69.4%
- inhibition [15]: 87.9%
- inhibition [16]: 30.9%
- half-life [17]: 2.21 h
- inhibition [18]: 61.7%
- IC50 [19]: > 1000 nM
